Assay results taken from article PMC8387982 (ACS Omega, 2021).

Columns and labels:
[1] = system: bacteria (S. aureus, B. subtilis, E. coli, P. aeruginosa, K. pneumoniae); assay: Geometric mean of the peptide MICs; format: cell-based; conditions: over the five bacterial strains
Outline: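 Broth microdilution: single colony grown in MHB at 37 °C for 16–24 h. Log-phase culture diluted to 1×10^6 CFU/mL and mixed with equal volumes of serially diluted test compound. […] At least three independent experiments, each with three technical replicates. Geometric mean of MICs across strains computed.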

[2] = system: human erythrocytes; assay: Hemolytic assay; format: cell-based; conditions: concentration causing 10% hemolysis of erythrocytes; 1 h, 37 °C
[3] = system: human glomerular mesangial cell (GMC) line; assay: MTT cytotoxicity assay; format: cell-based; conditions: read-out: IC50 for GMC, 12 h, peptides 1-256 μM
Outline: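 MTT assay: human GMC cells seeded at 1.0×10^4 cells/well and exposed to test compound (1–256 μM) for 12 h at 37 °C, 5% CO2. Then 0.5 mg/mL MTT added for 4 h at 37 °C; formazan dissolved in DMSO and read at 570 nm. At least three independent experiments, each with three technical replicates.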

[4] = Circular dichroism, α-helical content; format: physicochemical
Outline: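 CD spectra recorded at 25 °C in a 1.0 mm quartz cell over 190–260 nm (50 nm/min, 1 nm bandwidth, 1 s response). Test compound at 50 μM final in deionized water or 50% TFE. Observed ellipticity corrected for buffer and converted to mean residue ellipticity using peptide concentration, path length and residue number.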

[5] = system: P. aeruginosa ATCC 27853; assay: Checkerboard FIC with conventional antibiotics; format: cell-based, Pseudomonas aeruginosa; conditions: in combination with rifampicin
Outline: (§1)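 Checkerboard assay: test compound and antibiotic mixed at 2× their MICs, then 2-fold serial dilutions made in MHB. Equal volume of bacteria (1×10^6 CFU/mL) added and incubated 18–24 h at 37 °C. Growth read as in the MIC assay. FIC = (MIC peptide in combination/MIC peptide alone) + (MIC antibiotic in combination/MIC antibiotic alone). Interpretation: ≤0.5 synergy; 0.5–1 additive; 1.0–<4.0 indifference; ≥4 antagonism.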

[6] = system: E. coli ATCC 25922; assay: Checkerboard FIC with conventional antibiotics; format: cell-based, Escherichia coli
Outline: as §1

[7] = system: K. pneumoniae ATCC 700603; assay: Checkerboard FIC with conventional antibiotics; format: cell-based, Klebsiella pneumoniae
Outline: as §1

| Substance | GM (geometric mean of the peptide MICs) [1] [µM] | MHC (minimum hemolytic concentration) [2] [µM] | IC50 [3] [µM] | α-helix in 50% TFE ([4]; CD, 50 μM peptide, 50% TFE, 25 °C) [%] | α-helix in water ([4]; CD, 50 μM peptide, deionized water, 25 °C) [%] | α-helical structure in water (CD) ([4]; water environment, result in words) | FIC [5] | FIC ([6]; in combination with gentamicin) | FIC ([6]; in combination with rifampicin) | FIC ([7]; in combination with gentamicin) | FIC ([7]; in combination with rifampicin) |
| --- | --- | --- | --- | --- | --- | --- | --- | --- | --- | --- | --- |
| H-GLLKRIKTLL-NH2 [Anoplin] | 48.50 | >256 | > 256 | 82.64 | 14.03 | did not show a α-helical structure |  |  |  |  |  |
| polymyxin B |  |  |  |  |  |  | 0.3125 | 0.3125 | 0.125 | 0.5 | 0.3125 |
